# Screening results deposited in PubChem by The Scripps Research Institute Molecular Screening Center.
# SIAE primary: inhibitors of human sialic acid acetylesterase SIAE. Q9HAT2. SIAE FP-Rh probe binding, fluorescence polarization. inhibition, % at 9.66 µM. 370,000 compounds, 0.69% hits. AID 1053197;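 active = inhibition above a cutoff: mean of compounds within the control limits plus 3 SD of those, cut at about 17% in these data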;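 also: 0% = plate median of compound wells and 100% = probe without SIAE protein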
# Target sequence (Q9HAT2 whole entry, looked up): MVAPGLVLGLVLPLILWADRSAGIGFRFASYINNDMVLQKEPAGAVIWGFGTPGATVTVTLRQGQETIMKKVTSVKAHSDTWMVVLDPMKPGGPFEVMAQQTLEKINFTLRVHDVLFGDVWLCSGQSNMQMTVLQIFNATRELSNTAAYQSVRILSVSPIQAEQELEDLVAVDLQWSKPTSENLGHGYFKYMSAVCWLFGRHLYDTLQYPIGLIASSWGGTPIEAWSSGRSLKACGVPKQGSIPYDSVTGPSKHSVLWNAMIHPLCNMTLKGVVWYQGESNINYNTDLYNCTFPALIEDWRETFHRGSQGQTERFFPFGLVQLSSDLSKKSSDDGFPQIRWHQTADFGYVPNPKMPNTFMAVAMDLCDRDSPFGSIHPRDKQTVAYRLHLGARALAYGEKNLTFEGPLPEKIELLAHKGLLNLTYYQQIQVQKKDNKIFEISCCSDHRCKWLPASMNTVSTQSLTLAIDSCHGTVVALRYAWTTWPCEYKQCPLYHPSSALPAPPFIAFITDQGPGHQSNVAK
# RBBP9 inhibitor: inhibitors of human serine hydrolase RBBP9; recombinant RBBP9, FP-Rh probe fluorescence polarization; inhibition, % at 7.94 µM; O75884; 220,000 compounds, 0.2% hits;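 active = inhibition above the campaign mean of all tested compounds plus 3 SD, cut at about 14% in these data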;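 also: plate controls were DMSO wells with RBBP9 for no effect and wells lacking RBBP9 protein for full effect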
# Target sequence (O75884 whole entry, looked up): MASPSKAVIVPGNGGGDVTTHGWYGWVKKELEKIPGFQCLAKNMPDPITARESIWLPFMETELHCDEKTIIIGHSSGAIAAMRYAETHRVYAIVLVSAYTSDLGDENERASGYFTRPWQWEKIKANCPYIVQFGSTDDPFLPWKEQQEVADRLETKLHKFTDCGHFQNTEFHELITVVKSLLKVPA
#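 Test system – recombinant human RBBP9 · Input – RBBP9 2.5 µM in dispensing solution, pre-mixing · Medium – Tris buffer pH 8.0, NaCl, Pluronic · Schedule – preincubation 30 min plus labeling 45 min at 25 °C · Measured by – fluorescence polarization · Measure – % inhibition · Controls – DMSO and no-protein wells · Replicates – one well per compound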
# mABHD4 FP: inhibits mouse alpha/beta hydrolase domain 4; Q8VD66; purified mABHD4, FP-Rh probe fluorescence polarization; inhibition, % at 8.92 µM; 370,000 compounds, 0.54% hits; AID 720543;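 active = inhibition exceeding the mean over every tested compound plus 3 SD, cut at about 30% in these data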;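 also: 0% = plate median of compound wells and 100% = S159A mutant with DMSO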
#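 Test system: mABHD4 protein; Read-out basis: % inhibition; Incubation: 45 min + 60 min at 25 °C; Repeats: single replicate; Technique: fluorescence polarization with parallel and perpendicular emission, 525/598 nm; Compound: 8.92 µM, single dose; Benchmarks: full inhibition S159A mutant plus DMSO, zero as sample-well median.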
# HTRA1 inh: HTRA1 (human) protease inhibition | Q92743 | recombinant HTRA1, FP-rhodamine activity-based probe, fluorescence polarization | inhibition, % at 5.96 µM | 340,000 compounds, 0.5% hits | AID 504803; in the data active = inhibition above about 36%;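 also: 0% = enzyme with DMSO and 100% = wells lacking enzyme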
# SIAE inh conf: confirmation of human SIAE inhibitors. shares compounds with SIAE primary. 2,300 compounds, 13% hits. inhibition, % at 9.66 µM. AID 1117263. SIAE FP-Rh activity-based probe, fluorescence polarization;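 active = mean inhibition of the replicates above the hit cutoff set in the primary screen, cut at about 17% in these data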;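 also: 0% = SIAE with DMSO and probe and 100% = probe without SIAE; inhibitors lower polarization as more probe stays unbound to SIAE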
# The depositor's hits bear a star; x = no result given. In the library only some 1.4% were active in any assay of this set; here they are far more common.
SMILES,SIAE primary,RBBP9 inhibitor,mABHD4 FP,HTRA1 inh,SIAE inh conf
CC(C)C[C@H](NC(=O)c1nc[nH]c1C(=O)N1CCC(C)CC1)C(=O)OC(C)(C)C,-1.1,x,-5.8,4.1,x
COc1ccc(C(=O)OCC(=O)c2ccc3c(c2)NC(=O)CO3)cc1S(=O)(=O)N1CCOCC1,-3.1,x,-3.1,6.8,x
CC(=O)Nc1nnc(SCC(=O)NC(C)(C)C)s1,21.2*,4.9,5.0,-3.2,-8.5
COC(=O)C[C@@H]1CC[C@H]2[C@H](COc3ccc(NC(=O)Nc4ccc(Cl)cc4)cc3C(=O)N2C)O1,3.8,x,-2.2,x,x
COCCNC(=O)C(c1ccc(O)cc1)N(Cc1ccccc1)C(=O)CCC(=O)Nc1ccccn1 (configuration not stated),20.4*,x,3.7,-3.1,-3.3
Clc1cc2cccnc2c2ccccc12,-0.3,-4.9,7.3,-1.7,x
O=C(CN(Cc1ccc(F)cc1)C(=O)CCC(=O)Nc1ccccn1)NCCc1ccccc1,20.8*,x,-0.2,6.0,-1.0
C[C@@H]1CCCCO[C@H](CN(C)S(=O)(=O)c2ccc(F)cc2)[C@@H](C)CN([C@H](C)CO)C(=O)c2cc(NC(=O)Nc3ccc(C(F)(F)F)cc3)ccc2O1,-115.3,x,-43.0,-38.8,x
COc1cc(/C=N\NC(=O)c2ccc(-c3ccccc3)cc2)cc(OC)c1O,27.9*,x,20.0,-9.5,10.2
COC(=O)[C@]12C[C@H](CC(=O)N3CCCC3)C(=O)N(Cc3ccccc3)C1=C[C@H](C1CCCC1)O[C@@H]2C,4.3,x,-2.7,x,x
COc1ccccc1/C=N/NC(=O)c1cc2c(OC)c(OC)ccc2[nH]1,10.0,x,4.9,-1.1,x
CCCN1C(=O)c2n[nH]c(C)c2C1c1ccc2c(c1)OCO2 (configuration not stated),2.2,x,-1.3,x,x
COc1ccc(C2CC(C)(c3ccc(OC)cc3)Nc3ccccc3N2)cc1 (configuration not stated),17.1*,-4.4,-3.2,-3.6,2.4
CC(=O)N1CCN(c2ccc(NCc3ccc(C)s3)cc2)CC1,16.5,-3.3,21.9,24.4,x
COc1ccc(OC)c(/C=N/NC(=O)CCc2c(C)n[nH]c2C)c1,-4.6,-2.3,-8.2,-1.6,x
CCc1ccc(CNC(=O)CCS(=O)(=O)Cc2ccccc2F)cc1,19.9*,x,-7.2,-6.8,4.0
O=C(O)CNc1ccccc1C(=O)O,37.6*,12.8,8.8,-1.2,0.9
CCN1C(=O)C2CCCCN2c2ccc(C(=O)NCCOC)cc21 (configuration not stated),-2.8,x,-5.9,-2.6,x
S=C1NC2(CCCCC2)NN1c1ccccc1,3.6,-9.3,6.7,1.1,x
CCc1nc2sc3c(c2c(=O)o1)CCCC3,20.5*,-8.9,5.0,6.2,8.8
CCC(c1nc2ccccc2[nH]1)n1c(C)nc2ccccc21 (configuration not stated),2.3,x,-1.8,x,x
Cc1cccc(NC(=S)NC(=O)/C=C/c2ccco2)c1,4.8,-2.1,16.4,-7.3,x
COc1ccccc1Nc1ccc(NC(=O)c2cccc([N+](=O)[O-])c2C)cc1,17.7*,x,4.8,19.9,5.4
O=C(CSc1ccc(-c2ccco2)nn1)Nc1ccc(F)cc1F,18.8*,x,22.2,3.9,2.1
COc1cccc(CN2CC(C(=O)NCCc3cn4cccnc4n3)CCC2=O)c1 (configuration not stated),-2.7,x,0.3,1.9,x
SMILES,SIAE primary,RBBP9 inhibitor,mABHD4 FP,HTRA1 inh,SIAE inh conf
O=C(OCC(=O)N1CCN(C(=O)COC(=O)c2ccccc2NCCO)CC1)c1ccccc1NCCO,6.0,x,3.1,-0.7,x
COC(=O)CSc1nc2ccc(N)cc2s1,18.1*,5.0,7.9,5.8,5.8
Cc1ccc2c(c1)c1c(n2C)C(C(N)=O)CCC1 (configuration not stated),1.2,-5.3,5.3,3.2,x
Cc1cc(/C=N/n2c(COc3ccccc3C)nc3ccccc3c2=O)c(O)c([N+](=O)[O-])c1,9.8,-1.1,3.4,31.8,x
CCCCN1CN2Cc3cc(F)ccc3C2CS1(=O)=O (configuration not stated),6.7,x,-0.1,x,x
COC(=O)CCC(C)C1CCC2C3C(OC(C)=O)CC4CC(O)CCC4(C)C3CC(O)C12C (configuration not stated),1.5,x,-2.4,-4.4,x
Oc1c(Br)cc(Br)cc1/C=N/Nc1ccc(Cl)nn1,6.6,x,3.8,31.3,x
Cc1ccccc1N=Cc1ccc[nH]1,0.4,x,-4.5,1.4,x
O=S(=O)(NCc1ccco1)c1ccccc1Br,19.7*,x,-4.9,-1.6,-1.3
C[C@H](CO)N1C[C@H](C)[C@@H](CN(C)S(=O)(=O)c2ccc(F)cc2)Oc2ccc(NC(=O)Nc3ccc4c(c3)OCO4)cc2C1=O,22.0*,x,6.2,5.7,7.5
COc1ccccc1NCC(=O)N/N=C/c1c(O)ccc2ccccc12,17.9*,x,17.4,27.3,0.0
COC(=O)CC[C@@H](/C=C/C(=O)OC(C)(C)C)Sc1ccc(C(C)(C)C)cc1,-1.5,x,3.3,x,x
Cc1ccc(/C=N\NC(=O)/C(=C\Nc2nccc(C)n2)NC(=O)c2ccccc2)cc1,17.7*,2.9,10.0,-7.0,7.1
O=c1ccc2cccc([N+](=O)[O-])c2[nH]1,-0.4,x,-2.1,x,x
Nc1ccc(C(=O)N/N=C/c2sc(N3CCOCC3)nc2-c2ccccc2)cc1,17.1*,-7.2,13.8,10.7,4.0
CC(C)C1=CC2C3C(=O)N(c4ccccc4)C(=O)C3C1C(=O)C2(C)O (configuration not stated),20.6*,x,2.1,x,3.4
CCOc1ccc(C(=O)N/N=C(/C)C2C(=O)c3ccccc3C2=O)cc1,3.7,1.8,10.4,10.1,x
COc1ccc2c(c1)CNC2CS(=O)(=O)NCc1ccc(F)cc1 (configuration not stated),2.9,x,2.3,x,x
Cc1ccc2c(Cl)c(Cc3ccccc3)c(=S)[nH]c2n1,-1.4,x,-1.8,1.4,x
NS(=O)(=O)c1ccc(NC(=S)NC(=O)/C=C/c2ccco2)cc1,18.8*,-8.6,29.5,1.8,-10.0
NNc1nc2ccc(Cl)cc2s1,23.0*,-1.4,-1.9,19.0,0.6
O=C(OCC(=O)N1CCN(C(=O)c2ccco2)CC1)c1ccccc1NCCO,24.2*,x,4.0,7.0,1.3
O=C(/C=C/c1ccco1)NC(=S)Nc1cccc([N+](=O)[O-])c1,22.7*,-9.1,21.0,7.0,-15.7
O=C(COC(=O)c1nc(Cl)ccc1Cl)Nc1cccc(S(=O)(=O)N2CCOCC2)c1,-4.3,x,1.5,0.4,x
CC(=O)Nc1ccc(NC(=O)CSc2nnc(-c3ccco3)o2)cc1,-3.2,-5.8,-5.6,1.4,x
O=C(CCn1cccn1)Nc1ccc2c(c1)OCCO2,7.8,x,-6.7,7.8,x
O=C(NCc1ccccc1)c1cc(C2COCCN2C(=O)CCc2ccccc2)on1 (configuration not stated),-2.9,x,0.1,x,x
COC(=O)C[C@H]1CC[C@H](NC(=O)c2cccc(F)c2)[C@@H](CO)O1,4.4,x,0.6,x,x
COc1ccc(NC(=O)Nc2cc(F)ccc2C)cc1,19.7*,1.6,-2.7,2.4,-1.2
Cc1ccc(S(=O)(=O)c2ccc(C)cc2)cc1,-10.9,-3.3,1.4,0.2,x
